Screening results deposited in PubChem BioAssay by Broad Institute.
E-sel inducer = E-selectin induction in HUVECs, primary screen, imaging, HUVEC, immunofluorescence imaging, single point. P16581. normalized: neutral wells 0, TNF-alpha wells 100. activation, % at 7.58 µM. 0.37% of 260,000 active. AID 686992, 2013;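 active = mean E-selectin-positive cell signal at least 10% of the positive control, reached in at least 60% of replicates, without over 20% cell loss; inconclusive = no rule given, readout overlaps actives, possibly toxicity-flagged; inactive = the rest, including those meeting only one limit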
Target sequence (P16581 whole entry, looked up): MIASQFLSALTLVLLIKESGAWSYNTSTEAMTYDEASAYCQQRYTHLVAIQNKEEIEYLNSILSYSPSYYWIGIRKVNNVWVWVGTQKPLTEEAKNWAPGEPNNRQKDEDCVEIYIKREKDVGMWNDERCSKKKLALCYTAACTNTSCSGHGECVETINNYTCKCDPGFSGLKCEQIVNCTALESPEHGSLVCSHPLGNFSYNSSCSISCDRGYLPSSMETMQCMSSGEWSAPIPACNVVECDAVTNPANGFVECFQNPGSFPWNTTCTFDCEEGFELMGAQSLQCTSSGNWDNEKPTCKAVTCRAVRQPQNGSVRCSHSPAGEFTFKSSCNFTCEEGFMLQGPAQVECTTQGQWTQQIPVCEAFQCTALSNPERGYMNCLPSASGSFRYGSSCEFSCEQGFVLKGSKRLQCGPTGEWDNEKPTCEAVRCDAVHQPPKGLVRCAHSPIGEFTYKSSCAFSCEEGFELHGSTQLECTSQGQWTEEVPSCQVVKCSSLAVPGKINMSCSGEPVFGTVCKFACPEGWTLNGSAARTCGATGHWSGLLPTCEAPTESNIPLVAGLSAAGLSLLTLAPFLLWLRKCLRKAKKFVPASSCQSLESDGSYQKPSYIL
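Material: HUVEC primary endothelial cells; Amount: 3,000 cells per well; Dosing: single concentration; Medium: EGM-2 growth medium on 0.1% gelatin-coated wells; Read-out basis: percent E-selectin-positive cells; Signal: immunofluorescence imaging; Control set: TNF-alpha, DMSO.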
C2C12 statin = suppressors of statin myotoxicity in C2C12 myotubes, primary screen, cell-based, single point, plate reader | C2C12 myotubes + simvastatin, ATP luminescence, 48 h; scaled: DMSO 0, geranylgeraniol control 100 | rescue of ATP level, % at 7.49 µM | 0.78% of 330,000 active | AID 602340, 2012;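 active = mean ATP rescue above about 67%, or every replicate alone reaching that limit, limit read from the data, passing the limit was not always enough; inconclusive = no clear call, values can overlap the other calls; inactive = mean under the limit and some replicate under it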;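 note: myotubes were challenged with 10 µM simvastatin during compound exposure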
DENV2 CPE rescue = inhibitors of DENV2 cytopathic effect, primary screen, cell-based, plate reader, single concentration; DENV2-infected cells, cytopathic effect rescue; CPE inhibition, % at 9.99 µM; 1.7% of 350,000 active; in the data active = CPE inhibition above about 20%, passing the limit was not always enough; inconclusive = no clear call, values can overlap the other calls; tested in BHK-21 cells;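 note: 0% = median of neutral control wells and 100% = median of positive control wells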
* hit, by the source's call; ? = inconclusive; nt = no result shown. The list is not random: actives were taken first. Their share in the collection is about 2.2%.

SMILES	E-sel inducer	C2C12 statin	DENV2 CPE rescue
CC(=O)NCCOc1cccc2ccccc12	nt	-9	nt
COc1ccc(S(=O)(=O)N2C[C@@H](O)COC[C@H]3O[C@@H](CC(=O)NCCCN4CCOCC4)CC[C@@H]32)cc1	0	-1	1
CC(=O)c1c(C)[nH]c(C(=O)NNC(=O)COc2cc(C)cc(C)c2)c1C	0	-10	33*
O=C(C[C@@H]1C=C[C@@H](NC(=O)c2ccccn2)[C@H](CO)O1)NCc1cccc(F)c1	0	-2	36*
C[C@H]1CCCCO[C@H](CN(C)Cc2ccc(Cl)c(Cl)c2)[C@@H](C)CN([C@@H](C)CO)C(=O)c2cc(NC(=O)Nc3cccc4ccccc34)ccc2O1	0	nt	13
O=C(NC(=S)N1CCN(c2ccccc2)CC1)c1c(F)cccc1F	0	3	75*
COc1ccccc1NC(=O)N[C@H]1CC[C@H](CCNS(=O)(=O)c2ccc(C)cc2)O[C@H]1CO	1	nt	22*
COc1ccc(NC(=O)Nc2ccc3c(c2)C(=O)N([C@@H](C)CO)C[C@@H](C)[C@H](CN(C)C(=O)C2CCCCC2)OCCCC[C@@H](C)O3)cc1	0	46	22*
C[C@@H]1CN([C@@H](C)CO)C(=O)c2cc(C3=CCCC3)cnc2O[C@H]1CN(C)C(=O)NC1CCCC1	nt	-2	31*
C[C@H](CO)N1C[C@H](C)[C@@H](CN(C)Cc2ccccc2C(F)(F)F)OCc2ccccc2-c2c(n(C)c3ccccc23)C1=O	6	nt	-1
CCOC(=O)c1cnn(-c2ccc(C)cc2)c1N	nt	-26	nt
CN(C)Cc1csc(NC(=O)Nc2cccc(Cl)c2)n1	0	1	-1
C/C=C/c1ccc2c(c1)O[C@H](CN(C)C(=O)CC)[C@H](C)CN([C@H](C)CO)S2(=O)=O	0	-8	-2
C[C@H](CO)N1C[C@H](C)[C@H](CN(C)Cc2ccc(Cl)c(Cl)c2)Oc2ccc(NC(=O)Cc3ccccc3)cc2CC1=O	-2	13	-17
C[C@H]1CN([C@@H](C)CO)C(=O)Cc2cc(NS(=O)(=O)c3ccc(Cl)cc3)ccc2O[C@H]1CN(C)C(=O)NC1CCCCC1	-2	-2	32*
CN1C(=O)c2cc(NC(=O)c3ccc(F)c(F)c3)ccc2OC[C@H]2O[C@@H](CC(=O)Nc3ccc4c(c3)COC4)CC[C@@H]21	1	102*	?
Oc1ccc(Cl)cc1C1=NNC(c2cccs2)C1 (configuration not stated)	nt	149*	-4
COCCNC(=O)C(=O)Nc1ccc(Br)cc1	nt	-19	nt
C[C@H](NC(=O)C[C@@H]1C[C@H]2c3cc(NC(=O)NC4CCCCC4)ccc3O[C@H]2[C@H](CO)O1)c1ccccc1	0	-1	9
C=CCNC(=O)c1c(CSc2ccc(Cl)cc2)noc1C(=O)NCCC	0	-9	nt
O=C(C[C@H]1CC[C@@H]2[C@H](COC[C@H](O)CN2C(=O)c2ccc(F)cc2)O1)NCCCN1CCOCC1	0	6	8
COc1ccc(NC(=O)N[C@H]2CC[C@@H](CCNS(=O)(=O)c3cccc(Cl)c3)O[C@@H]2CO)cc1	1	2	-6
O=C(Nc1ccncc1)C1CC(=O)N(c2ccc(F)cc2)C1 (configuration not stated)	nt	2	-1
C[C@H](CO)N1C[C@H](C)[C@H](CN(C)Cc2ccccc2)Oc2ccc(NC(=O)Cc3ccccc3)cc2CC1=O	0	15	-4
C[C@@H]1CCCCO[C@H](CN(C)Cc2ccc(C(=O)O)cc2)[C@H](C)CN([C@H](C)CO)C(=O)c2cc(NC(=O)CCC(F)(F)F)ccc2O1	0	nt	3
SMILES	E-sel inducer	C2C12 statin	DENV2 CPE rescue
C[C@H](CO)N1C[C@H](C)[C@H](CN(C)C)Oc2ccc(NS(=O)(=O)c3cn(C)cn3)cc2C1=O	nt	-6	2
C[C@@H]1CN([C@@H](C)CO)C(=O)c2cc(NC(=O)Nc3ccc(C(F)(F)F)cc3)ccc2O[C@@H]1CN(C)S(=O)(=O)c1ccc(F)cc1	0	-95	0
CNC[C@@H]1Oc2ccc(NC(=O)Cn3cnnn3)cc2C(=O)N([C@H](C)CO)C[C@@H]1C	0	49	6
C[C@H]1CN([C@@H](C)CO)C(=O)Cc2cc(NC(=O)C3CC3)ccc2O[C@H]1CN(C)Cc1ccc2c(c1)OCO2	-12	-16	13
COc1ccc(NC(=O)Nc2ccc3c(c2)C(=O)N([C@H](C)CO)C[C@@H](C)[C@@H](CN(C)C(=O)Cc2ccccc2)OCCCC[C@H](C)O3)cc1	0	nt	-11
O=C(NC1CCC1)[C@H]1[C@H](CO)[C@H]2Cn3c(ccc(C4=CCCC4)c3=O)[C@H]2N1C(=O)C1CCCC1	0	-8	-2
CCCC(=O)Nc1ccc2c(c1)C(=O)N(C)[C@H]1CC[C@H](CC(=O)Nc3ccccc3OC)O[C@@H]1CO2	0	20	1
O=C(c1ccc2c(c1)OCO2)N1CCC(Cc2ccccc2)CC1	nt	nt	25*
C/C(=N/NS(=O)(=O)c1ccc(Br)cc1)c1ccc(NC(=O)c2ccc(C)o2)cc1	nt	76*	nt
O=C(O)[C@H]1[C@H](CO)[C@H]2Cn3c(ccc(C4=CCCCC4)c3=O)[C@H]2N1Cc1ccc2c(c1)OCO2	0	36	1
O=C(c1cccc(F)c1)N1CC[C@@H]2[C@H]1c1cc(-c3ccccc3)ccc1N[C@@H]2CO	1	nt	46*
